Experimental data reported in ChEMBL document CHEMBL4406880, “Design, synthesis, and bioactivity of dihydropyrimidine derivatives as kinesin spindle protein inhibitors” (Bioorg Med Chem, 2019).

Experiments:
NCI-H23 = experiment: Growth inhibition of human NCI-H23 cells assessed as growth percentage at 10 uM incubated for 48 hrs by sulforhodamine B assay relative to control; type: functional; settings: NCI-H23, 48 h, read-out: Activity
Summary of the method: (§1)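 NCI-60 one-dose screen. Cells in RPMI 1640 with 5% FBS and 2 mM L-glutamine, seeded at 5,000–40,000 cells/well according to doubling time, and preincubated overnight at 37 °C, 5% CO2. A time-zero plate was TCA-fixed at drug addition. Compound from DMSO stock, final 10 µM, 48 h; DMSO vehicle controls. Fixation with TCA, 10% final (16% for suspension cells). SRB stain, Tris solubilization, A515. Result given as % growth versus untreated cells.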

CAKI-1 = experiment: Growth inhibition of human Caki1 cells assessed as growth percentage at 10 uM incubated for 48 hrs by sulforhodamine B assay relative to control; type: functional; settings: CAKI-1, 48 h, read-out: Activity
Summary of the method: (§2)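 NCI-60 one-dose screen: cells in RPMI 1640 with 5% FBS and 2 mM L-glutamine, plated at 5,000–40,000 cells/well and preincubated 24 h at 37 °C, 5% CO2. Compound is added from a DMSO stock to a final 10 µM and incubated 48 h. Cells are TCA-fixed and stained with sulforhodamine B, read at 515 nm. Output is % growth versus untreated control, with a time-zero plate.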

[1] = Growth inhibition of human HEK293 cells assessed as cell viability at 100 ug incubated for 48 hrs by MTT assay relative to control; type: cell-based; settings: read-out: Activity
SF-268 = experiment: Growth inhibition of human SF268 cells assessed as growth percentage at 10 uM incubated for 48 hrs by sulforhodamine B assay relative to control; type: functional; settings: SF-268, 48 h, read-out: Activity
Summary of the method: (§3)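 NCI-60 single-dose screen. Cells were grown in RPMI 1640 with 5% FBS and 2 mM L-glutamine and plated at 5,000–40,000 cells/well. After an overnight preincubation at 37 °C in 5% CO2, compound was added at a final 10 µM from a DMSO stock, with DMSO/PBS controls. After 48 h, cells were TCA-fixed and stained with 0.4% SRB, and absorbance was read at 515 nm. Growth is given as a percentage of untreated control.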

SK-MEL-2 = experiment: Growth inhibition of human SK-MEL-2 cells assessed as growth percentage at 10 uM incubated for 48 hrs by sulforhodamine B assay relative to control; type: functional; settings: SK-MEL-2, 48 h, read-out: Activity; summary of the method: as §3
Malme-3M = experiment: Growth inhibition of human MALME-3M cells assessed as growth percentage at 10 uM incubated for 48 hrs by sulforhodamine B assay relative to control; type: functional; settings: read-out: Activity; summary of the method: as §1
OVCAR-5 = experiment: Growth inhibition of human OVCAR5 cells assessed as growth percentage at 10 uM incubated for 48 hrs by sulforhodamine B assay relative to control; type: functional; settings: OVCAR-5, 48 h, read-out: Activity; summary of the method: as §3
HEK293 = experiment: Growth inhibition of human HEK293 cells assessed as cell viability incubated for 48 hrs by MTT assay; type: cell-based; design: unit not given here
Summary of the method: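 HEK 293 normal-cell growth inhibition; measured in triplicate, IC50 reported as mean ± SD.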

SNB-75 [2] = experiment: Cell cycle arrest in human SNB75 cells assessed as accumulation in preG1 phase at 2 uM incubated for 24 hrs by propidium iodide based flow cytometry (reference value: 1.85 %); type: functional
Summary of the method: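 SNB-75 cells were exposed to 2 µM for 24 h at 37 °C, 5% CO2, then washed with PBS and fixed in 70% ethanol on ice for 15 min. They were stained 1 h at room temperature with 50 µg/mL propidium iodide, 0.1 mg/mL RNase A and 0.05% Triton X-100. DNA content was read by flow cytometry to give the % of cells in pre-G1, G0/G1, S and G2/M.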

CCRF-CEM = experiment: Growth inhibition of human CCRF-CEM cells assessed as cell viability at 1 uM incubated for 48 hrs by sulforhodamine B assay; type: functional; settings: read-out: Activity
[3] = Growth inhibition of human HEK293 cells assessed as cell viability at 0.39 ug incubated for 48 hrs by MTT assay relative to control; type: cell-based; settings: read-out: Activity
UACC-62 = experiment: Growth inhibition of human UACC62 cells assessed as cell viability at 0.001 uM incubated for 48 hrs by sulforhodamine B assay relative to control; type: functional; settings: UACC-62, 48 h, read-out: Activity
MDA-MB-435 [4] = experiment: Induction of apoptosis in human MDA-MB-435 cells assessed as active caspase 3 level incubated for 2 hrs by ELISA (reference value: 1); type: functional
Summary of the method: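 Active caspase-3 was measured by human sandwich ELISA. Samples were incubated on the plate for 2 h at room temperature. This was followed by 1 h with detection antibody, 30 min with anti-rabbit IgG-HRP, and 30 min with chromogen, with all steps at room temperature. Absorbance was read at 450 nm, and levels were read from a standard curve.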

SNB-75 [5] = experiment: Growth inhibition of human SNB75 cells assessed as cell viability at 0.1 uM incubated for 48 hrs by sulforhodamine B assay; type: functional; settings: SNB-75, 48 h, read-out: Activity
[6] = Inhibition of kinesin (unknown origin) assessed as reduction in ATPase activity using microtubule as substrate measured for 5 to mins; design: species or system Homo sapiens
HOP-92 = experiment: Growth inhibition of human HOP92 cells assessed as growth percentage at 10 uM incubated for 48 hrs by sulforhodamine B assay relative to control; type: functional; settings: HOP-92, 48 h, read-out: Activity; summary of the method: as §1
[7] = Growth inhibition of human HEK293 cells assessed as cell viability at 25 ug incubated for 48 hrs by MTT assay relative to control; type: cell-based; settings: read-out: Activity
MDA-MB-435 [8] = experiment: Induction of apoptosis in human MDA-MB-435 cells assessed as active caspase 9 level incubated for 2 hrs by ELISA (reference value: 1); type: functional
Summary of the method: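 Caspase-9 was measured by human ELISA on cell lysates, with samples in duplicate. Samples were incubated with detection antibody for 2 h at room temperature. This was followed by 1 h with anti-rabbit IgG-HRP and 10 min with TMB substrate. After a stop solution, absorbance was read at 450 nm.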

[9] = Growth inhibition of human HEK293 cells assessed as cell viability at 6.25 ug incubated for 48 hrs by MTT assay relative to control; type: cell-based; settings: read-out: Activity
MOLT-4 = experiment: Growth inhibition of human MOLT4 cells assessed as cell viability at 0.1 uM incubated for 48 hrs by sulforhodamine B assay; type: functional; settings: MOLT-4, 48 h, read-out: Activity
NCI-H522 = experiment: Growth inhibition of human NCI-H522 cells assessed as cell viability at 100 uM incubated for 48 hrs by sulforhodamine B assay; type: functional; settings: NCI-H522, 48 h, read-out: Activity
OVCAR-4 = experiment: Growth inhibition of human OVCAR4 cells assessed as growth percentage at 10 uM incubated for 48 hrs by sulforhodamine B assay relative to control; type: functional; settings: OVCAR-4, 48 h, read-out: Activity; summary of the method: as §1
[10] = Growth inhibition of human HEK293 cells assessed as cell viability at 1.56 ug incubated for 48 hrs by MTT assay relative to control; type: cell-based; settings: read-out: Activity
A498 = experiment: Growth inhibition of human A498 cells assessed as growth percentage at 10 uM incubated for 48 hrs by sulforhodamine B assay relative to control; type: functional; settings: A498, 48 h, read-out: Activity; summary of the method: as §2

Row | Structure (SMILES) | growth at 10 µM (NCI-H23) | growth at 10 µM (CAKI-1) | viability at 48 h, 100 ug [1] | growth at 10 µM (SF-268) | growth at 10 µM (SK-MEL-2) | growth at 10 µM (Malme-3M) | growth at 10 µM (OVCAR-5) | IC50 (HEK293) | viability at 48 h, 0.39 ug [3] | fold change (FC) (MDA-MB-435 [4]) | IC50 [6] | growth at 10 µM (HOP-92) | viability at 48 h, 25 ug [7] | fold change (FC) (MDA-MB-435 [8]) | viability at 48 h, 6.25 ug [9] | growth at 10 µM (OVCAR-4) | viability at 48 h, 1.56 ug [10] | growth at 10 µM (A498) | also measured
1 | CC1=C(C(=O)OCc2ccccc2)C(c2ccc3c(c2)OCO3)n2c(nc3ccccc32)N1 (racemic) | 49.3 to 56% | 24 to 34.3% | 36% | 26 to 59.6% | 33 to 47.8% | 26 to 39.7% | 53 to 64.4% | 16.75 | 77.6% | 6.83 | 4.36 µM | 32 to 78.5% | 47.2% | 12.43 | 58.7% | 54 to 73.8% | 67.2% |  | Activity (SNB-75 [2]): 24.82%; viability at 1 µM (CCRF-CEM): 19%; viability at 0.001 µM (UACC-62): 90%; viability at 0.1 µM (SNB-75 [5]): 79%; viability at 0.1 µM (MOLT-4): 99%; viability at 100 µM (NCI-H522): -8%
2 | CC(=O)N1C(=S)NC(C)=C(C(=O)OCc2ccccc2)C1c1ccc2c(c1)OCO2 (racemic) | 94% | 92.4% | 41.4% | 73.8% | 88.6% | 91.6% | 107% | 27.99 | 76.2% | 7.9 | 3.86 µM | 73.3% | 50% | 18.79 | 61.3% | 99.3% | 69.3% | 92% | 
3 | CC(=O)C1=C(C)Nc2nc3ccccc3n2C1c1ccc2c(c1)OCO2 (racemic) | 106% | 88.3% | 36.6% | 105% | 130% | 105% | 113% | 19.3 | 77.4% |  | 14.1 µM | 91% | 48.6% |  | 59% | 102% | 70.7% | 112% | 
4 | CC1(C)CC(=O)C2=C(C1)NC(=O)NC2c1ccc2c(c1)OCO2 (racemic) | 104% | 93.9% | 43.5% | 98.8% | 104% | 100% | 108% | 33.2 | 78% |  | 3.95 µM | 112% | 50.9% |  | 60.1% | 102% | 71.5% | 124% | 
5 | CC1=C(C(=O)c2ccccc2)C(c2ccc3c(c2)OCO3)NC(=S)N1 (racemic) | 48% | 35.6% | 46% | 75.8% | 60.5% | 54.5% | 72.5% | 62.02 | 86.8% |  | 10.7 µM | 92.3% | 57.9% |  | 69.9% | 82.3% | 79.5% | -12.5% | 
